M4 ag – CHRM4 agonism in calcium assay. 360,000 compounds, 0.14% hits. P08173. CHO-K1 hM4/Gqi5, Fluo-8 calcium fluorescence; vehicle 0%, full acetylcholine response 100%. AID 624127. activation, % at 3 µM;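 active = activation above the run mean over all test wells plus 3 SD, cut at about 32% in these data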;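 also: peak over basal fluorescence ratio per well then scaled between controls; 0% = DMSO wells and 100% = acetylcholine at EC100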
Target sequence (P08173 whole entry, looked up): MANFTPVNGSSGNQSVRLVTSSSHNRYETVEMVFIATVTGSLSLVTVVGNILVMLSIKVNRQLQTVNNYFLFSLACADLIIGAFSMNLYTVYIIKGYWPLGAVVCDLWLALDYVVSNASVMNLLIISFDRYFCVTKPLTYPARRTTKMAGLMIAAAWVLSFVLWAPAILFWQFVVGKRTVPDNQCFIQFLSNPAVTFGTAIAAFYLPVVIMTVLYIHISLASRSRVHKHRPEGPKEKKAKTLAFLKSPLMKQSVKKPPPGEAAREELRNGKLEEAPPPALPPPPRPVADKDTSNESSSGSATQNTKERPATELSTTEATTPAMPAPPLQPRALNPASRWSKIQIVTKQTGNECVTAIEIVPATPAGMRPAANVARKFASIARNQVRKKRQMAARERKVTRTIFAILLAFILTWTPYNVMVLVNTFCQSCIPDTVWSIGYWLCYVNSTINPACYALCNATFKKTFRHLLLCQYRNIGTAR
CHRM5 PAM – potentiates acetylcholine response at human M5 receptor. P08912. CHO-K1 hM5, Fluo-8 calcium, ACh EC20 PAM; 0% = ACh EC20, 100% = ACh EC100. activation, % at 3 µM. 360,000 compounds, 0.3% hits. AID 624038;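 active = activation above the run cutoff, the mean activation of all test compounds plus 3 SD, cut at about 18% in these data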
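Assay system: CHO-K1 hM5 cells. Also added: acetylcholine at EC20 concentration, added after compound. Dosing: 3 µM, single dose. Times: compound preincubation 140 s before EC20 acetylcholine addition. Signal: Fluo-8 calcium fluorescence. Measure: % activation relative to EC20 and EC100 ACh responses. Repeats: singlicate, one well per test compound.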
M4 antag – antagonists of human muscarinic M4 receptor (CHRM4); P08173; CHO-hM4 cells, ACh EC80, Fluo-8 calcium fluorescence; inhibition, % at 3 µM; 360,000 compounds, 0.73% hits;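 active = inhibition above its plate's cutoff, the mean inhibition of sample wells plus 3 SD, cut at about 27% in these data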;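 also: 0% = acetylcholine EC80 with DMSO and 100% = DMSO without agonist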
M5 ag – CHRM5 agonism in calcium assay. CHO-K1 hM5 cells, Fluo-8 calcium fluorescence; 0% DMSO wells, 100% maximal acetylcholine response. P08912. 360,000 compounds, 0.19% hits. AID 624037. activation, % at 3 µM;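 active = activation above the run's mean over test compounds plus 3 SD, cut at about 23% in these data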;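 also: signal is peak over basal fluorescence ratio across the kinetic read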
M4 PAM – potentiates acetylcholine response at human M4 receptor; P08173; CHO-K1 hM4/Gqi5, Fluo-8 calcium fluorescence, ACh EC20; 0% = ACh EC20, 100% = maximal ACh; activation, % at 3 µM; 360,000 compounds, 0.4% hits; AID 624126;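 active = activation above its plate's cutoff, the mean activation of sample wells plus 3 SD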
M5 antag – blocks acetylcholine activation of human M5 receptor; P08912; CHO-hM5 cells, Fluo-8 calcium fluorescence, ACh EC80; AID 624040; inhibition, % at 3 µM; 360,000 compounds, 0.59% hits;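 active = inhibition above a per-plate cutoff, the mean of that plate's test compounds plus 3 SD, cut at about 27% in these data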;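 also: 0% = acetylcholine EC80 with DMSO and 100% = DMSO without agonist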
An asterisk follows results filed as active. Hits are enriched below; roughly 1.8% of the tested compounds scored in any of these assays.

SMILES | M4 ag | CHRM5 PAM | M4 antag | M5 ag | M4 PAM | M5 antag
Nc1ccc2c3c(cccc13)C(=O)N(c1ccccc1)C2=O | 70* | -20 | 31* | 45* | -28 | 23
Cn1cc(CN2CCC(n3nccc3NC(=O)CCOc3ccccc3)CC2)cn1 | 1 | -8 | -10 | -4 | -4 | 29*
CC(C)CNC(=S)NNC(=O)CC(C)O (stereo not given) | 0 | 18* | 5 | -2 | -5 | -1
COc1ccccc1NC(=O)c1cc2cc(Br)ccc2cc1O | 33* | -18 | 28* | 6 | -19 | 37*
Cc1cc(SCCC(=O)O)nc2c(C)cccc12 | 1 | 33* | -9 | -11 | 3 | -3
CC(C)n1nnnc1C1c2ccccc2C(=O)N1CCCn1ccnc1 (stereo not given) | 2 | -2 | -2 | -1 | 8 | -5
C#CCNC(=O)c1cc2c(Br)ccc(Br)c2nc1N | 1 | -3 | -18 | -1 | 9 | -2
Cn1cc(S(=O)(=O)Oc2ccccc2)c(=O)n(C)c1=O | 2 | 5 | -7 | -2 | 5 | 9
O=C(Nc1ccccc1)OCc1cncs1 | 6 | 18* | 2 | -1 | 6 | -2
CCS(=O)(=O)N1Cc2cc(C(=O)N(C)C)nc(-c3cccc(-c4ccc(F)cc4)c3)c2[C@H]1CCO | 1 | -6 | -11 | 0 | 2 | 6
CNC(=O)CN(c1ccc(OC)cc1)S(=O)(=O)c1ccc(F)cc1 | 0 | 28* | -11 | -6 | 20* | -7
CCc1ccccc1N(CC(=O)NC1CCCC1)C(=O)CNC(=O)c1cccs1 | 3 | 7 | -2 | 1 | -5 | 3
O=C1NC2(CCCCCC2)C(=O)N1Cc1ccccc1F | 0 | -2 | 11 | -4 | -3 | 10
C=CCC(O)(CCN1CCCCC1)c1ccccc1 (stereo not given) | 0 | -15 | 33* | -10 | -24 | 46*
Cc1ccc(S(=O)(=O)c2nc(-c3ccco3)oc2SC(C)C)cc1 | -1 | -2 | -3 | -1 | 1 | 8
O=C(/C=C\c1cn(-c2ccccc2)nc1-c1ccc2c(c1)OCCO2)N1CCOCC1 | 5 | -2 | 1 | 7 | -4 | 3
O=C(Cc1ccc(Br)cc1)OCC(=O)c1ccc2c(c1)OCCO2 | 4 | 4 | -14 | -6 | 30* | -4
CCOC(=O)C1=C(COC(=O)CNS(=O)(=O)c2ccc(C)c(C)c2)NC(=O)NC1C (stereo not given) | 3 | -1 | 0 | 1 | -3 | -3
CCCN1C(=O)c2ccc(C(=O)Nc3ccccc3C(=O)O)cc2C1=O | -2 | 11 | 0 | 2 | 10 | -1
Cc1cc(N2CCCC2=O)cc(C)c1S(=O)(=O)NCCOc1ccc(C(C)(C)C)cc1 | 12 | -26 | 28* | 2 | -17 | 33*
CC(=NO)c1ccc2c(c1)Cc1cc([N+](=O)[O-])ccc1-2 | 5 | -5 | -15 | -1 | 9 | 5
Cc1cccnc1C(NC(=O)C1CCN(Cc2ccccc2)CC1)c1ccc(F)cc1 (stereo not given) | 2 | -16 | -1 | -3 | 1 | 2
CCN(CC)C(=O)C1=C(C)N(Cc2ccc(F)cc2)C(=O)C(CC(=O)NCc2ccco2)C1 (stereo not given) | -1 | -3 | -23 | -2 | 4 | -9
CC(C)c1ccc(NC(=O)c2ccc(-c3ccnn3C)c3ccoc23)cc1 | 7 | -8 | 7 | 1 | -8 | 9
Cc1nc(CN2CCN(Cc3nc(C(c4ccccc4)c4ccccc4)no3)CC2)cs1 | 1 | -15 | 26 | -10 | -19 | 34*
SMILES | M4 ag | CHRM5 PAM | M4 antag | M5 ag | M4 PAM | M5 antag
C=CC[n+]1ccc(/C=C2\C=Cc3cc(C)ccc3N2CC)c2ccccc21 | 4 | -18 | 15 | 1 | -12 | 35*
COc1cccc(NC(=O)c2ccccc2Oc2ccccc2)c1 | -2 | -1 | -1 | -4 | -6 | 7
CN1C(=O)/C(=C/c2ccccc2OCc2ccc(F)cc2)N(C)C1=S | -1 | -20 | 97* | -7 | -38 | 77*
CN(CCCC1CCCC1)C(=O)c1cc(COc2ccc(F)cc2F)on1 | 1 | -9 | -3 | -4 | -7 | 7
C(=C\c1ccccc1)/CN1CCN(C(c2cccs2)c2nnnn2-c2ccc3c(c2)OCCO3)CC1 (stereo not given) | 4 | -23 | 29* | -7 | -16 | 70*
Cn1nc(C(=O)Nc2cccc(C(=O)NC3CC3)c2)c2ccccc2c1=O | 3 | 8 | -3 | 4 | -1 | -10
N#CCC(=O)Nc1ccc(C(=O)NNC(=S)NC2CC2)cc1 | 2 | 10 | -8 | -3 | 25* | -18
OC(CCCN1CCCCC1)(c1ccccc1)c1ccccc1 | 1 | -18 | 47* | -1 | -18 | 24
O=C(CCCCN1CCCCC1)c1ccccc1 | 10 | -5 | 4 | -5 | -21 | 10
O=C(Nc1ccc(F)cc1)C(c1ccncc1)N1CCN(C(=O)c2ccco2)CC1 (stereo not given) | 0 | 20* | -4 | 1 | 15 | -13
CC(C)(c1ccc(O)c([N+](=O)[O-])c1)c1ccc(O)c([N+](=O)[O-])c1 | 2 | -15 | -15 | -4 | 8 | 11
Cc1c(NC(=O)Nc2ccc(Cl)c(Cl)c2)c(=O)n(-c2ccccc2)n1C | 12 | -15 | 10 | 0 | 0 | 30*
COc1ccc2[nH]c3c(N4CCc5ccccc5C4)ncnc3c2c1 | 25 | -18 | 19 | 2 | -15 | 8
CCOC(=O)CSc1nc(C)c(CC)c(C)c1C(N)=O | 0 | 1 | 3 | 2 | 2 | 3
COc1cc(/C=N/n2nnnc2N)cc(Cl)c1OC | 3 | 1 | -1 | 1 | -2 | 11
CCOC(=O)[C@]12CCCC=C1N(CCC1=CCCCC1)C(=O)[C@H](CC(=O)NCc1ccccc1)C2 | 8 | -5 | -6 | -2 | -9 | 0
COc1ccc(-c2cn3cccnc3n2)cc1NC(=O)C1CC1 | 1 | 19* | 26* | -1 | 9 | -3
CCOc1ccccc1NC(=O)C(OC(=O)c1cnccn1)c1ccccc1 (stereo not given) | -1 | -5 | 3 | 2 | 2 | 5
O=C(C1CN(C(=O)c2cc3ccccc3o2)c2ccccc2O1)N1CCCCC1 (stereo not given) | 1 | -1 | -3 | 0 | 3 | 4
CCOC(=O)c1cc(C)n(CCc2ccccc2)c1C | -2 | 6 | -6 | -6 | -2 | -7

Screening results as filed in PubChem BioAssay.
